# High-throughput results deposited in PubChem BioAssay by several laboratories.
# core dimer inh: inhibitors of HCV core protein dimerization, primary screen, biochemical, TR-FRET, high-throughput; TR-FRET GST/Flag-core106 dimerization, 1536-well; inhibition, % at 5 µM; 300,000 compounds, 0.33% hits;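 active = inhibition above the mean of all tested compounds plus 3 SD, set per screening campaign, cut at about 45% in these data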
#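 System: GST-tagged and Flag-tagged HCV core protein residues 1-106 / Input: core106 proteins, GST 13.5 nM and Flag 17 nM / Buffer or medium: KF-containing HEPES buffer, pH 7.45, DTT, CHAPS, BSA / Probe or stimulus: Eu-anti-GST and XL665-anti-Flag labelled anti-tag antibodies / Schedule: 4 h, 22.5 °C incubation / Technique: TR-FRET 671 and 617 nm emission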
# NR2E3 ag-1: NR2E3 agonists in two-hybrid cells, primary screen, cell-based, luminescence, CHO-S, Gal4-NCOR/VP16-NR2E3; AID 602229, 2012; Photoreceptor-specific nuclear receptor (Homo sapiens), Q9Y5X4; inhibition of corepressor binding, % at 3.98 µM; luciferase; 360,000 compounds, 0.35% hits;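 active = inhibition above the mean of all tested compounds plus 3 SD, cut at about 70% in these data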;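 also: higher means lower luciferase signal from less NR2E3 corepressor binding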
# Target sequence (Q9Y5X4 whole entry, looked up, the tested form may be a part): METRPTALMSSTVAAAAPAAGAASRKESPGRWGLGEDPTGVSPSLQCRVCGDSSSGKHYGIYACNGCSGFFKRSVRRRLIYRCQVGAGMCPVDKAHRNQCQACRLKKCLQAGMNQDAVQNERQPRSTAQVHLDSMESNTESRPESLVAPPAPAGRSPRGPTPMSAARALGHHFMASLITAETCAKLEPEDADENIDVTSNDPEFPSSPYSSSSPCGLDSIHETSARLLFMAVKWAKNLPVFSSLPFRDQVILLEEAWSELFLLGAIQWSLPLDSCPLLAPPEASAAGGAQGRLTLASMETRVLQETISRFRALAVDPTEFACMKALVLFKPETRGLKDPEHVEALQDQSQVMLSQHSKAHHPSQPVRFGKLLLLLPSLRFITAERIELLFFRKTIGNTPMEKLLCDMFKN
# Vif inh: HIV Vif self-association inhibitors, primary screen, imaging, HEK293T, single point; HEK293T cells, Vif self-association by quenched fluorescence, 24 h; inhibition, % at 7.49 µM; 340,000 compounds, 0.35% hits; in the data active = inhibition above about 50%, passing the limit was not always enough
# NR2E3 ag-2: inhibitors of NR2E3-RetCOR corepressor binding, primary screen, NR2E3 agonist project, biochemical, TR-FRET, GST-NR2E3, biotin-RetCOR. AID 2300, 2010. Photoreceptor-specific nuclear receptor (Homo sapiens), Q9Y5X4. 1536-well. 320,000 compounds, 0.12% hits. inhibition of corepressor binding, % at 4.78 µM;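 active = percent inhibition above the cutoff of mean plus 3 SD of all tested compounds, set per screening campaign, cut at about 20% in these data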
#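 Test system: GST-NR2E3 and biotin-RetCOR proteins | Quantity: 1.35 nM GST-tagged NR2E3 final | Medium: Tris pH 7.5 | Also added: 7 nM biotin-RetCOR | Dosing: Compound at 4.8 µM, single dose | Timing: 5 h at 4 °C | Detection: Time-resolved FRET | Read-out basis: Percent inhibition | Benchmarks: Biotin wells as high control, 0.6% DMSO wells as low control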
# DAGLB inhibitor: DAGLB lipase inhibitors, primary screen, biochemical, fluorescence, HTS. Diacylglycerol lipase-beta (Homo sapiens), Q8NCG7. HEK293T DAGLB membrane lysate, EnzChek fluorogenic substrate. inhibition, % at 5.17 µM. 340,000 compounds, 0.059% hits. AID 504411, 2011; in the data active = inhibition above about 34%
# MT1-MMP act inh: blockers of MT1-MMP proenzyme processing, primary screen, HT1080 RFP-PRO-GFP cells, GFP/RFP fluorescence. AID 651647, 2012. 360,000 compounds, 0.061% hits. GFP/RFP ratio change, % at 20 µM. Matrix metalloproteinase-14 (Homo sapiens), P50281. GFP/RFP ratio fluorescence, overnight; percent of plate control window, DMSO zero;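 active = GFP/RFP ratio change of at least 30% with cell ATP level not reduced by more than half and red fluorescence within 50% of control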
#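 Assay system – RFP-PRO-GFP reporter HT1080 cells · Compound dosing – single dose of 20 µM compound, 1% DMSO final · Incubation – overnight compound exposure at 37 °C · Measure – GFP/RFP fluorescence ratio · Benchmarks – DMSO wells and RFP-L50D-GFP cells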
# Hits are given with their value; i = inactive; nt = not tested or not shown. The list is not random: actives were taken first. Their share in the collection is about 1.1%.
SMILES,core dimer inh,NR2E3 ag-1,Vif inh,NR2E3 ag-2,DAGLB inhibitor,MT1-MMP act inh
CCC(C(=O)NC(C)(C)C)N(Cc1ccco1)C(=O)CNS(=O)(=O)c1ccc(OC)cc1 (stereo unspecified),i,i,i,i,i,i
COc1cccc(N2CCN(S(=O)(=O)c3cc4c(cc3C)N(C)CCO4)CC2)c1,i,i,76,i,i,i
CCOc1ccc(C2C(C#N)=C(N)SC(N)=C2C#N)cc1OCC,58,i,i,i,i,i
CCc1cc2c(Sc3nc4ccccc4s3)ncnc2s1,i,i,89,i,i,i
O=C(COc1ccc([N+](=O)[O-])cc1)NNC(=O)c1cccs1,i,i,53,i,i,i
O=c1c2ccccc2c(C=Nc2ccc(S(=O)(=O)N3CCCCC3)cc2)c(O)n1-c1ccc(Cl)cn1,60,i,i,i,i,i
COc1ccccc1C(=O)NCC(=O)OCC(=O)c1ccc2c(c1)-c1ccccc1C2,i,i,i,i,i,nt
CC1=C/C(=C(/c2ccc(O)c(C)c2)c2ccccc2S(=O)(=O)O)C=CC1=O,nt,i,i,i,i,i
Cc1nn(-c2ccccc2)c(C)c1C(=O)OC/C(O)=C(\C#N)c1nc2ccccc2[nH]1,67,i,i,i,i,i
CON(C)S(=O)(=O)c1cccc(C(=O)NC2CCSc3ccccc32)c1 (stereo unspecified),i,i,i,i,i,i
COc1ccc(-c2ccc(=O)n(CC(=O)NCC3COCCO3)n2)cc1 (stereo unspecified),i,i,i,i,i,i
Cc1cc(-c2nnc(SCC(=O)c3ccc(Cl)cc3)o2)no1,i,i,92,i,i,i
Cc1ccc(/C=C2\SC(N3CCN(C(c4ccccc4)c4ccccc4)CC3)=NC2=O)o1,60,i,i,i,i,i
CN1CCN(C(=O)C(C(=O)c2ccc(F)cc2)n2ccccc2=O)CC1 (stereo unspecified),i,i,i,i,i,i
O=C(CCNS(=O)(=O)c1cccc2nsnc12)Nc1ccc2c(c1)OCCO2,i,i,i,i,i,i
CCCCCCCCN1C(=O)[C@H](CC(=O)NCCc2ccccc2OC)C[C@@]2(C(=O)OC)CC(C)(C)CC=C12,nt,nt,nt,nt,nt,i
CCC(CO)Oc1cc(NCc2ccc(Cl)cc2)c2ncn(C(C)C)c2c1 (stereo unspecified),nt,i,106,nt,i,i
Cc1cc(C(=O)N2CCN(c3ccc([N+](=O)[O-])cc3)CC2)co1,i,i,86,i,i,i
CCc1nnc(/N=C/c2c(O)n(-c3ccc(Cl)cn3)c(=O)c3ccccc23)s1,i,i,nt,i,i,i
N#Cc1ccccc1NC(=O)COc1ccccc1C(=O)Nc1ccccc1,nt,i,i,nt,i,i
Cc1ccc(S(=O)(=O)CC(=O)Nc2nnc(C(C)C)s2)cc1,i,i,58,i,i,i
COc1cc(CCC(=O)OCn2nnc3ccccc3c2=O)cc(OC)c1OC,i,i,59,i,i,i
COc1ccccc1C(=O)COC(=O)c1cc(=O)[nH]c2ccccc12,i,i,i,i,i,i
N#C/C(C(=O)N1CCCCC1)=C1\Nc2ccccc2S1,i,i,i,i,i,i
O=C(COC(=O)C12CC3CC(CC(O)(C3)C1)C2)Nc1ccc(Cl)cc1F,nt,i,i,i,i,i
Cc1cc(CNC(=O)Cc2ccccc2)c2ccccc2n1,i,i,i,i,i,i
Cc1ccc(N2CC(O)CSC2=Nc2ccccc2)cc1 (stereo unspecified),nt,i,i,nt,i,i
CC(C)(C)NC(=O)CSc1nc(O)cc(=O)n1-c1ccccc1,i,i,94,i,i,i
